Screening results: PubChem, several laboratories
Shown are actives, neighbours in structure and some others; about 2.6% of the full set was active somewhere.
SENP6 inh: SENP6 protease inhibitors, primary screen, biochemical, luminescence, uHTS. Sentrin-specific protease 6 (Homo sapiens), Q9GZR1. Recombinant SENP6 catalytic domain, aminoluciferin luminescence. inhibition, % at 10 µM. hit rate 1.8% among 330,000;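 active = inhibition above about 50% at the single tested dose, limit read from the data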;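 also: plate controls were DMSO wells with enzyme for no effect and DMSO wells lacking enzyme for full effect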
Target sequence (Q9GZR1 628-1112 limits assumed): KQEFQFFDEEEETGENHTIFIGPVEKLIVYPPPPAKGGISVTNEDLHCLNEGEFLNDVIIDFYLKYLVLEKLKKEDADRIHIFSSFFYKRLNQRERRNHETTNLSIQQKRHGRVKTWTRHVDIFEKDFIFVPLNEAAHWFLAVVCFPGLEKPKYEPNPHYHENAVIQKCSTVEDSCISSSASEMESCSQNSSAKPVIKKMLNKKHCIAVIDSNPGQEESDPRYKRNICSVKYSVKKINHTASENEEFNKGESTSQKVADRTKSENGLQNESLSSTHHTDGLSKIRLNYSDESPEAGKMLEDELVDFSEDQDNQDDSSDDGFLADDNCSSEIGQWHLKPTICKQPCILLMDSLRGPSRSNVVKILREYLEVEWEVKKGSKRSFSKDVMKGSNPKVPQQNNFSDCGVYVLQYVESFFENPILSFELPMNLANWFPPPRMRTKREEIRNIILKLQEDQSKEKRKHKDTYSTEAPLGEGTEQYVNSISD
SENP8 block-1: human SENP8 protease inhibitors, primary screen, biochemical, fluorescence, Nedd8 protein substrate, uHTS. Sentrin-specific protease 8 (Homo sapiens), Q96LD8. recombinant SENP8. inhibition, % at 20 µM. hit rate 0.64% among 360,000; in the data active = inhibition mostly above about 40%, no sharp cut-off; inactive = mostly below about 27%
SENP7 inh: SENP7 protease inhibitors, primary screen, biochemical, luminescence, uHTS; inhibition, % at 5 µM; AID 434973, 2010; recombinant SENP7, Z-RLRGG-aminoluciferin luminescence, 40 min; hit rate 1.5% among 330,000; Sentrin-specific protease 7 (Homo sapiens), Q9BQF6;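 active = inhibition above about 50% at the single test dose, limit read from the data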;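 also: plate controls were DMSO with enzyme for no effect and no enzyme buffer wells for full effect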
SENP1 inh: human SENP1 catalytic domain inhibitors, primary screen, biochemical, FRET, uHTS | AID 624204, 2012 | inhibition, % at 10 µM | hit rate 0.21% among 360,000 | Sentrin-specific protease 1 (Homo sapiens), Q9P0U3 | recombinant SENP1 catalytic domain, CyPet-SUMO1-YPet FRET cleavage;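 active = inhibition at least 30% at 10 µM, raw YFP signal under a set limit, fluorescence ratio 0.5 to 1.5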;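 also: 0% = enzyme with DMSO and 100% = no enzyme wells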
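Material – human SENP1 catalytic domain · Input – SENP1 enzyme, 20 pM final · Compound dosing – single concentration of 10 µM compound, 0.5% DMSO final · Timing – enzyme reaction for 50 min at room temperature, dark · Measured by – FRET fluorescence in CFP and YFP emission channels · Control set – no-enzyme wells low, DMSO-plus-enzyme wells high control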
SENP8 block-2: SENP8 protease inhibitors, primary screen, biochemical, luminescence; inhibition, % at 10 µM; purified SENP8, Z-RLRGG-aminoluciferin cleavage; AID 2540, 2010; hit rate 1.2% among 330,000; Sentrin-specific protease 8 (Homo sapiens), Q96LD8; in the data active = inhibition above about 50%
Platelet DG rel: inhibitors of platelet dense granule secretion, primary screen, cell-based, MLPCN, human platelets; human platelet-rich plasma, SFLLRN dense granule ATP release, luminescence; inhibition, %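 (compounds screened at 7.5 µM in platelet-rich plasma)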; hit rate 0.22% among 300,000;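 active = mean replicate score, as percent of positive control, at or above 50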
SENP8 confirm: SENP8 protease inhibitors, retest, confirmation, biochemical, luminescence, single concentration; shares compounds with SENP7 inh; Recombinant SENP8, Z-RLRGG-aminoluciferin luminescence, 60 min; inhibition, % at 12.5 µM; hit rate 40% among 6,200;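 active = mean inhibition across replicates above about 50%, limit read from the data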
SENP6 conf: SENP6 protease inhibitors, confirmation, biochemical, luminescence, single concentration | shares compounds with SENP7 inh | recombinant SENP6, Z-RLRGG-aminoluciferin luminescence | inhibition, % at 12.5 µM | hit rate 58% among 6,200
SENP7 confirm: SENP7 protease inhibitors, retest, confirmation, biochemical, luminescence, single concentration | shares compounds with SENP7 inh | recombinant SENP7, Z-RLRGG-aminoluciferin luminescence, 40 min | inhibition, % at 12.5 µM | hit rate 69% among 6,200
Casp3 select: caspase-3 protease inhibitors, confirmation, selectivity assay for SENP inhibitor project, biochemical, single concentration; shares compounds with SENP7 inh; purified caspase-3, Z-DEVD-aminoluciferin luminescence, 60 min; inhibition, % at 12.5 µM; hit rate 60% among 6,200;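 active = mean inhibition above about 50%, limit read from the data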;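 also: plate controls were enzyme with DMSO for no effect and wells without caspase-3 for full effect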
SENP luc ctr: interferes with luciferase luminescence in SENP counter-screen | hit rate 39% among 6,200 | Pre-incubated SENP8/Z-RLRGG-aminoluciferin, luciferase luminescence interference | AID 488919 | shares compounds with SENP7 inh | inhibition, % at 12.5 µM;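 active = mean inhibition above about 50% when retested at one dose, limit read from the data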;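 also: plate controls were DMSO wells with completed reaction for no effect and substrate without enzyme for full effect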
Starred values were filed as active, the others as inactive; · = no result given.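 The calls were made as follows, unless noted: active = mean inhibition above about 50% in the one-dose retest (limit read from the data); inactive = the rest.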

SMILES	SENP6 inh	SENP8 block-1	SENP7 inh	SENP1 inh	SENP8 block-2	Platelet DG rel	SENP8 confirm	SENP6 conf	SENP7 confirm	Casp3 select	SENP luc ctr
Cc1ccccc1/C(N)=N/OC(=O)c1ccc(F)cc1	74*	10	81*	4	61*	7	70*	72*	93*	90*	75*
O=C(NCC(=O)N1CCC(Cc2ccccc2)CC1)c1ccccc1F	·	11	·	1	·	·	·	·	·	·	·
Cc1c(Cc2ccccc2)c(=O)oc2cc(OCC(=O)N3CCC(C(=O)O)CC3)ccc12	-8	-187	-4	2	-3	-2	·	·	·	·	·
O=c1[nH]ncc(N2CCCCCC2)c1Cl	-10	7	-2	-1	-12	-4	·	·	·	·	·
C=CCNc1nc(-c2ccc(Cl)cc2)cs1	91*	34	75*	3	80*	-14	44	90*	100*	75*	91*
Nc1cc(Cl)nc(N/N=C/c2c(O)ccc3ccccc23)n1	58*	-20	38	48*	32	14	37	47	84*	25	13
Cc1cc(C(=O)Nc2ccc(N3CCCCC3)cc2)no1	50	11	54*	1	38	19	17	56*	77*	81*	19
Clc1ncc(CSc2ccccc2)s1	-24	-36	1	-2	-4	-13	·	·	·	·	·
COC(=O)c1c(SCc2cccc3ccccc23)nc(=O)[nH]c1C	-9	11	-3	-6	-4	13	·	·	·	·	·
CCOC(=O)[C@]12CCC=C1N(Cc1cccc3ccccc13)C(=O)[C@H](CC(=O)NCCc1ccccc1OC)C2	·	6	·	-3	·	·	·	·	·	·	·
CCC(=O)Oc1ccc2c(c1)O/C(=C\c1ccco1)C2=O	-3	-225	-7	-38	-5	2	·	·	·	·	·
CCc1ccc(NC(=O)c2cnn(-c3ccccc3)c2C2CCNCC2)cc1	-5	13	2	1	-4	0	·	·	·	·	·
COc1cc(CN(CC2CCCO2)C(=O)c2ccco2)cc(OC)c1OC (stereo not drawn)	1	3	-4	1	-3	-2	·	·	·	·	·
CCc1ccc2cccc3c2c1N=CN3C	57*	84*	27	-7	41	16	15	21	15	3	3
N#CCC(=O)Nc1nc(-c2ccc3c(c2)OCCO3)cs1	89*	-1	61*	-24	82*	13	53*	67*	89*	68*	40
Cc1ccc(/C=C/C(=O)c2ccc(N3CCOCC3)cc2)s1	81*	-12	35	29	68*	45	-1	33	33	16	0
O=C(Cc1ccc(Cl)cc1)NCCCNC(=O)c1cccnc1	19	15	-48	0	-4	-10	·	·	·	·	·
O=C(O)c1cc2ccc(O)cc2oc1=O	·	-423	·	-29	·	·	·	·	·	·	·
COc1cccc(NC(=S)NC(=O)Cc2ccccc2)c1	-32	9	4	1	-11	-2	·	·	·	·	·
COc1ccc(CNC(=O)c2cn(Cc3ccc(S(=O)(=O)N(C)C)cc3)c(=O)s2)cc1	·	4	·	-6	·	·	·	·	·	·	·
O=c1cc(-c2ccc(O)cc2)oc2ccccc12	0	4	1	-62	0	13	·	·	·	·	·
Fc1ccc(/C=N/Nc2nccnc2Cl)cc1	93*	-145	94*	2	86*	7	93*	93*	100*	96*	92*
Cc1ccc(N2CC(C(=O)N3CCCCCC3)CC2=O)cc1 (stereo not drawn)	-9	-7	4	3	-4	-2	·	·	·	·	·
O=C(C=Cc1cccs1)c1cccs1	·	3	·	0	·	·	·	·	·	·	·
Cc1ccc(-c2cc(NC(=O)c3ccccc3)on2)cc1	50*	9	87*	2	52*	7	34	43	92*	63*	2
SMILES	SENP6 inh	SENP8 block-1	SENP7 inh	SENP1 inh	SENP8 block-2	Platelet DG rel	SENP8 confirm	SENP6 conf	SENP7 confirm	Casp3 select	SENP luc ctr
COc1cccc(NC(=O)Nc2ccccc2C(N)=O)c1	74*	-46	82*	2	61*	13	70*	68*	90*	85*	77*
Cn1c(=N)n(CC(=O)c2ccc(F)cc2)c2ccccc21	62*	22	20	4	46	·	34	25	25	38	62*
Cc1ccc(-c2nc(-c3ccccc3)no2)c(Cl)c1	98*	-3	100*	1	97*	19	96*	99*	102*	97*	83*
O=C(Cc1ccsc1)Nc1ccc(Cl)cc1Cl	-11	1	-7	0	4	0	·	·	·	·	·
COc1ccc(CCn2c(N)c(C(=O)NCc3ccco3)c3nc4ccccc4nc32)cc1OC	70*	-315	35	-53	38	-1	15	10	2	-1	-1
COc1ccc(NC(=O)OC(C)C)cc1	55*	32	25	3	30	37	24	34	71*	75*	35
Cc1ccc(OC(=O)c2ccc3nc(C)sc3c2)cc1	-13	·	2	·	2	4	·	·	·	·	·
CCc1nc2ccc(C(=O)NCCNC(C)=O)cn2c1N(CCC(C)C)CCN(C)C	·	-5	·	-47	·	·	·	·	·	·	·
COc1ccc(NS(=O)(=O)c2cn(C)nc2C)cc1	4	19	-6	1	-9	-11	·	·	·	·	·
O=S(=O)(Nc1ccc(O)c2ccccc12)c1cccs1	63*	20	19	1	30	5	13	12	-6	-2	-1
